In ChEMBL document CHEMBL1149618, “Selection, synthesis, and structure-activity relationship of tetrahydropyrido[4,3-d]pyrimidine-2,4-diones as human GnRH receptor antagonists” (Bioorg Med Chem, 2007):
Calls of active or inactive are those of the source. The rule behind the calls is not given here.

biological target: T1, Gonadotropin-releasing hormone receptor (Homo sapiens) (UniProt P30968); assay: (§1) Displacement of [125I]His5,D-Tyr6]GnRH from human cloned GnRH receptor transfected in COS7 cells; type: cell-based; conditions: COS-7
T1 sequence (whole entry): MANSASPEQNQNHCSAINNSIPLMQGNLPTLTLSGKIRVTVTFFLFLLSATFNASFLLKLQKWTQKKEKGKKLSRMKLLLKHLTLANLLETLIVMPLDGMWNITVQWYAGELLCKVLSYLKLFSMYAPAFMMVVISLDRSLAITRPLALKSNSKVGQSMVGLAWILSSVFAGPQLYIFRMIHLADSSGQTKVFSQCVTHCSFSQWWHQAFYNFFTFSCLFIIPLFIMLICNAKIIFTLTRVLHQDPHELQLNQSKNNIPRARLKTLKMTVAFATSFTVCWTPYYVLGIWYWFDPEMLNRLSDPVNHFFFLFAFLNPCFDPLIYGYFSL
Method in brief: (§2)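 Competition binding against the radiolabelled GnRH agonist at the cloned human GnRH receptor, following a previously published method. Only compounds above 85% UV purity at 220 and 254 nm by LC–MS were assayed. Each compound was tested at least twice.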

Activity	Compound
inactive	COc1ccccc1CN1CCc2c(c(=O)n(CCN(C)CCc3ccccn3)c(=O)n2Cc2c(F)cccc2F)C1

biological target: T2, Gonadotropin-releasing hormone receptor (Homo sapiens, UniProt P30968); assay: as §1; type: cell-based, COS-7; conditions: not given; method in brief: as §2
T2 sequence (P30968 whole entry): T1 sequence (whole entry)

Ki [nM]	Compound
600	Cc1ccc(CN2CCc3c(c(=O)n(CC4CCCN(CCc5ccccn5)C4)c(=O)n3Cc3c(F)cccc3F)C2)c(C)c1 (centres undefined)
990	CN(CCc1ccccn1)CCn1c(=O)c2c(n(Cc3c(F)cccc3F)c1=O)CCN(Cc1ccccc1)C2
5	Cc1cc(Cl)ccc1CN1CCc2c(c(=O)n(CCN(C)CCc3ccccn3)c(=O)n2Cc2c(F)cccc2F)C1
2450	Cc1ccc(CN2CCc3c(c(=O)n(CC4CCCNC4)c(=O)n3Cc3c(F)cccc3F)C2)c(C)c1 (centres undefined)
945	Cc1ccc(CN2CCc3c(c(=O)n(CC4CCCCN4Cc4ccccc4)c(=O)n3Cc3c(F)cccc3F)C2)c(C)c1 (centres undefined)
300	CN(CCc1ccccn1)CCn1c(=O)c2c(n(Cc3c(F)cccc3F)c1=O)CCN(Cc1ccc(C(C)(C)C)cc1)C2
2590	Cc1ccc(CN2CCc3c(c(=O)n(CC4CCCCN4CC(C)C)c(=O)n3Cc3c(F)cccc3F)C2)c(C)c1 (centres undefined)
> 10000	CN(CCc1ccccn1)CCn1c(=O)c2c(n(Cc3c(F)cccc3F)c1=O)CCN(Cc1nc3ccccc3n1C)C2
20	CCc1ccc(CN2CCc3c(c(=O)n(CCN(C)CCc4ccccn4)c(=O)n3Cc3c(F)cccc3F)C2)cc1
30	O=c1c2c(n(Cc3c(F)cccc3F)c(=O)n1C[C@H]1CCCCN1CCc1ccccn1)CCN(Cc1ccc(Cl)cc1)C2
380	Cc1c(CN2CCc3c(c(=O)n(CCN(C)CCc4ccccn4)c(=O)n3CC3CCCCC3)C2)sc2ccccc12
1400	CCc1ccc(CN2CCc3c(c(=O)n(CCN(C)C)c(=O)n3Cc3c(F)cccc3F)C2)cc1
25	Cc1ccc(CN2CCc3c(c(=O)n(CC4CCCCN4Cc4ccccn4)c(=O)n3Cc3c(F)cccc3F)C2)c(C)c1 (centres undefined)
10	O=c1c2c(n(Cc3c(F)cccc3F)c(=O)n1C[C@H]1CCCN1CCc1ccccn1)CCN(Cc1ccc(Cl)cc1)C2
160	Cc1ccc(CN2CCc3c(c(=O)n(CC4CCCN(Cc5ccccc5)C4)c(=O)n3Cc3c(F)cccc3F)C2)c(C)c1 (centres undefined)
970	COc1cccc(-n2c(=O)c3c(n(Cc4c(F)cccc4F)c2=O)CNCC3)c1
255	CN(CCc1ccccn1)CCn1c(=O)c2c(n(Cc3c(F)cccc3F)c1=O)CCN(Cc1ccc(Cl)c(Cl)c1)C2
15	CCSc1ccc(CN2CCc3c(c(=O)n(CCN(C)CCc4ccccn4)c(=O)n3Cc3c(F)cccc3F)C2)cc1
> 10000	CN(CCc1ccccn1)CCn1c(=O)c2c(n(Cc3c(F)cccc3F)c1=O)CCNC2
> 10000	Cc1ccc(CN2CCc3c(c(=O)n(CC4CCCN(CC(C)C)C4)c(=O)n3Cc3c(F)cccc3F)C2)c(C)c1 (centres undefined)

Ki [nM]	Compound
> 10000	Cc1ccc(CN2CCc3c(c(=O)n(CC4CCCCN4)c(=O)n3Cc3c(F)cccc3F)C2)c(C)c1 (centres undefined)
850	CN(CCc1ccccn1)CCn1c(=O)c2c(n(Cc3c(F)cccc3F)c1=O)CCN(Cc1cccc(Cl)c1)C2
540	COc1cccc(-n2c(=O)c3c(n(Cc4c(F)cccc4F)c2=O)CN(Cc2ccc(-n4ccnc4)cc2)CC3)c1
305	Cc1c(CN2CCc3c(c(=O)n(CCN(C)CCc4ccccn4)c(=O)n3Cc3ccccc3)C2)sc2ccccc12
85	Cc1ccccc1CN1CCc2c(c(=O)n(CCN(C)CCc3ccccn3)c(=O)n2Cc2c(F)cccc2F)C1
1290	COc1cccc(-n2c(=O)c3c(n(Cc4c(F)cccc4F)c2=O)CN(Cc2ccccc2)CC3)c1
> 10000	Cc1c(CN2CCc3c(c(=O)n(CCN(C)CCc4ccccn4)c(=O)n3C)C2)sc2ccccc12
> 10000	Cc1ccc(CN2CCc3c(c(=O)n(CC4CCCN(C)C4)c(=O)n3Cc3c(F)cccc3F)C2)c(C)c1 (centres undefined)
1710	Cc1ccc(CN2CCc3c(c(=O)n(CC4CCCCN4C)c(=O)n3Cc3c(F)cccc3F)C2)c(C)c1 (centres undefined)
> 10000	O=c1c2c(n(Cc3c(F)cccc3F)c(=O)n1C[C@H]1CCCN1)CCN(Cc1ccc(Cl)cc1)C2
20	O=c1c2c(n(Cc3c(F)cccc3F)c(=O)n1C[C@H]1CCCN1Cc1ccccn1)CCN(Cc1ccc(Cl)cc1)C2
1580	COc1cccc(-n2c(=O)c3c(n(Cc4c(F)cccc4F)c2=O)CN(Cc2ccncc2)CC3)c1
> 10000	CN(CCc1ccccn1)CCn1c(=O)c2c(n(Cc3c(F)cccc3F)c1=O)CCN(Cc1ccncc1)C2
45	CN[C@@H](Cn1c(=O)c2c(n(Cc3c(F)cccc3F)c1=O)CCN(Cc1ccc(Cl)cc1)C2)c1ccccc1
35	Cc1ccc(CN2CCc3c(c(=O)n(CCN(C)CCc4ccccn4)c(=O)n3Cc3c(F)cccc3F)C2)cc1
80	Cc1c(CN2CCc3c(c(=O)n(CCN(C)CCc4ccccn4)c(=O)n3Cc3ccccc3F)C2)sc2ccccc12
515	CN(CCc1ccccn1)CCn1c(=O)c2c(n(Cc3c(F)cccc3F)c1=O)CCN(CCc1c[nH]c3ccccc13)C2
490	Cc1ccc(CN2CCc3c(c(=O)n(CC4CCCN(Cc5ccccn5)C4)c(=O)n3Cc3c(F)cccc3F)C2)c(C)c1 (centres undefined)
10	Cc1c(CN2CCc3c(c(=O)n(CCN(C)CCc4ccccn4)c(=O)n3Cc3c(F)cccc3C(F)(F)F)C2)sc2ccccc12
5	Cc1ccc(CN2CCc3c(c(=O)n(CCN(C)CCc4ccccn4)c(=O)n3Cc3c(F)cccc3F)C2)c(C)c1

Ki [nM]	Compound
> 10000	CN(CCc1ccccn1)CCn1c(=O)c2c(n(Cc3c(F)cccc3F)c1=O)CCN(Cc1ccc(-n3ccnc3)cc1)C2
> 10000	Cc1c(CN2CCc3[nH]c(=O)n(CCN(C)CCc4ccccn4)c(=O)c3C2)sc2ccccc12
30	CN(CCc1ccccn1)CCn1c(=O)c2c(n(Cc3c(F)cccc3F)c1=O)CCN(Cc1ccc(C(F)(F)F)cc1)C2
2580	Cc1ccc(CN2CCc3c(c(=O)n(CC4CCCN(C5CCCC5)C4)c(=O)n3Cc3c(F)cccc3F)C2)c(C)c1 (centres undefined)
70	CN(C)[C@@H](Cn1c(=O)c2c(n(Cc3c(F)cccc3F)c1=O)CCN(Cc1ccc(Cl)cc1)C2)c1ccccc1
100	COc1ccc(CN2CCc3c(c(=O)n(CCN(C)CCc4ccccn4)c(=O)n3Cc3c(F)cccc3F)C2)cc1
> 10000	COc1cccc(-n2c(=O)c3c(n(Cc4c(F)cccc4F)c2=O)CN(Cc2ccc(C)cc2)CC3)c1
980	COc1cccc(-n2c(=O)c3c(n(Cc4c(F)cccc4F)c2=O)CN(Cc2ccccc2OC)CC3)c1
15	Cc1c(CN2CCc3c(c(=O)n(CCN(C)CCc4ccccn4)c(=O)n3Cc3c(F)cccc3F)C2)sc2ccccc12
1370	O=c1c2c(n(Cc3c(F)cccc3F)c(=O)n1C[C@H]1CCCN1C1CCCC1)CCN(Cc1ccc(Cl)cc1)C2
10	CSc1ccc(CN2CCc3c(c(=O)n(CCN(C)CCc4ccccn4)c(=O)n3Cc3c(F)cccc3F)C2)cc1
1800	Cc1ccc(CN2CCc3c(c(=O)n(CCN(C)CC(C)C)c(=O)n3Cc3c(F)cccc3F)C2)c(C)c1
17	CN(CCc1ccccn1)CCn1c(=O)c2c(n(Cc3c(F)cccc3F)c1=O)CCN(Cc1ccc(Cl)cc1)C2
180	Cc1ccc(CN2CCc3c(c(=O)n(CCN(C)Cc4ccccn4)c(=O)n3Cc3c(F)cccc3F)C2)c(C)c1
2200	COc1cccc(-n2c(=O)c3c(n(Cc4c(F)cccc4F)c2=O)CN(CCc2c[nH]c4ccccc24)CC3)c1
805	CN(CCc1ccccn1)CCn1c(=O)c2c(n(Cc3c(F)cccc3F)c1=O)CCN(Cc1ccc(S(C)(=O)=O)cc1)C2
520	Cc1ccc(CN2CCc3c(c(=O)n(CC4CCCCN4C4CCCC4)c(=O)n3Cc3c(F)cccc3F)C2)c(C)c1 (centres undefined)
2410	O=c1c2c(n(Cc3c(F)cccc3F)c(=O)n1C[C@@H]1CCCCN1CCc1ccccn1)CCN(Cc1ccc(Cl)cc1)C2
